High-throughput results: PubChem, Broad Institute
Wnt bcat act: Wnt/beta-catenin pathway activators, primary screen, cell-based, plate reader, single point | Wnt/beta-catenin reporter cell assay, activator | actives 1.2% (n = 300,000) | activation, % at 9.35 µM; in the data active = activation above about 30%, passing the limit was not always enough; inconclusive = no clear call, values can overlap the other calls;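 also: 0% = neutral control wells and 100% = positive control wells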
Env fusion inh: inhibitors of HIV-1 Env-driven cell-cell fusion, primary screen, HeLa-JRFL effector, CEM21 target cells, luciferase; actives 1.1% (n = 360,000); inhibition, % at 12.3 µM; AID 651610, 2012;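 active = mean replicate inhibition score of at least 50 and every replicate individually at or above 50; inconclusive = only one of the two criteria met; inactive = mean below 50 and not all replicates reaching 50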;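 also: 0% = plate neutral controls and 100% = maraviroc near 300 nM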
esBAF inh: Bmi1 luciferase reporter increase in mESCs, primary screen, esBAF inhibitor project, mouse ES cells, Bmi1 luciferase knock-in, single point | 24 h; 100% = twice the neutral-well signal | reporter increase, % at 12.5 µM | actives 2% (n = 350,000) | AID 602393, 2012; in the data active = activation above about 40%; inconclusive = no clear call, values can overlap the other calls;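 also: 0% = median of the plate's neutral control wells and 100% = double that signal; a rise in the Bmi1 reporter signal indicates esBAF inhibition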
Cneo AK release: Cryptococcus neoformans cell lysis inducers, primary screen, AK release luminescence, single concentration; C. neoformans lysis, adenylate kinase release luminescence, 4 h; normalised: neutral wells 0, clomiphene wells 100; lysis activity, % at 15 µM; actives 0.2% (n = 360,000);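 active = mean lysis activity across replicates of at least 80%, whatever share of replicates individually reach that level; inactive = mean lysis activity below 80%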
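Test system: log-phase Cryptococcus neoformans yeast cells. Input: 5 × 10^6 yeast cells/mL. Medium: fresh YPD growth medium. Doses: single dose. Incubation: static 4 h at 37 °C with compound, 1 h detection. Measured by: luminescent adenylate kinase detection reagent. Read-out: signal increase indicating cell lysis. Benchmarks: Clomiphene.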
MITF TRPM1 HTS: activators of MITF-driven TRPM1 promoter reporter, primary screen, cell-based, SK-MEL-5, luciferase, single point; SK-MEL-5 TRPM1-promoter luciferase, 24 h; % of positive control, neutral wells = 0; activation, % at 12.5 µM; actives 0.75% (n = 300,000);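 active = mean activation of at least 80% with every replicate also reaching 80%; inconclusive = mean reaches 80% but some replicate falls short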;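 also: 0% = neutral control wells and 100% = parthenolide positive control wells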
ERAP1 HTS inh: human ERAP1 aminopeptidase inhibitors, primary screen, biochemical, single point, plate reader | Endoplasmic reticulum aminopeptidase 1 (Homo sapiens), Q9NZ08 | recombinant ERAP1, Leu-AMC fluorescence, 60 min | inhibition, % at 10.7 µM | actives 0.15% (n = 340,000) | AID 652197, 2013;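 active = mean replicate inhibition of at least 30%, or all replicates individually reaching that 30% level; inactive = mean below 30% and not every replicate reaching it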;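 also: 0% = neutral control wells and 100% = L-leucinethiol positive control wells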
Target sequence (Q9NZ08 whole entry, looked up): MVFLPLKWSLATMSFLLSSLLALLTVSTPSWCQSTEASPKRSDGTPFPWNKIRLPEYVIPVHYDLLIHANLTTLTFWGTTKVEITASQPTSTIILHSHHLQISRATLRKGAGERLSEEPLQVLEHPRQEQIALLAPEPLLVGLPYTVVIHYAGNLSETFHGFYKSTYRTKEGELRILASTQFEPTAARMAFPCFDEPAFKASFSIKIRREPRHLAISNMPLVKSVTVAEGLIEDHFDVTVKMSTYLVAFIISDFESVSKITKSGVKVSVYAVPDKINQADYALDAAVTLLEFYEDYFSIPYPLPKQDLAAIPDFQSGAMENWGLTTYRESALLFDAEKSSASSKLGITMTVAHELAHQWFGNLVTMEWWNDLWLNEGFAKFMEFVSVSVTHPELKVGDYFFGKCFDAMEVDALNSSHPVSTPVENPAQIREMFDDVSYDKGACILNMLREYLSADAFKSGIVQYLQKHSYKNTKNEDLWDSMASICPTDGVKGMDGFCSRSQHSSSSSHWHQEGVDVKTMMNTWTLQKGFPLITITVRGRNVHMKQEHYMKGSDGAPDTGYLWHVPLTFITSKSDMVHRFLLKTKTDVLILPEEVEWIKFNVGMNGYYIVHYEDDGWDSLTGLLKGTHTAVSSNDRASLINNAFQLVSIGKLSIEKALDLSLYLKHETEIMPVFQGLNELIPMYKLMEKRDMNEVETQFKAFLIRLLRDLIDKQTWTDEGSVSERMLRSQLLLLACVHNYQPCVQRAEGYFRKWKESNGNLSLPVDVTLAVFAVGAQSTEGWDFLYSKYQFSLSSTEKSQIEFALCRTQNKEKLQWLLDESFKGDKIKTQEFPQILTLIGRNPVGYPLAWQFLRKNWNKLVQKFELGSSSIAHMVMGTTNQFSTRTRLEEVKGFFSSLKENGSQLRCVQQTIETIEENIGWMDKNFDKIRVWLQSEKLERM
The depositor's hits bear a star; ? = inconclusive; . = no result shown; [ ] = dose if it differs, or a comment. Sampled rows, rich in hits. Any-hit rate of the full collection: about 3.5%.

SMILES	Wnt bcat act	Env fusion inh	esBAF inh	Cneo AK release	MITF TRPM1 HTS	ERAP1 HTS inh
Cn1c(NC(=O)/C=C/c2ccccc2)cc(=O)n(C)c1=O	61*	-10	.	6	1	.
COc1cc(OC)cc(-c2cc3cc(F)ccc3cn2)c1	39*	30	69*	-5	121*	.
COc1ccccc1C(=O)Nc1nc(-c2ccc(S(=O)(=O)N3CCOCC3)cc2)cs1	.	96*	-26	-12	-81	.
C[C@H]1CN([C@@H](C)CO)C(=O)c2cc(C#CCN(C)C)cnc2O[C@@H]1CN(C)S(=O)(=O)c1cn(C)cn1	.	-25[16.7 µM]	-7	54	.	-1
COc1ccccc1CN(C)C(=O)CN1CCN(C(=O)c2cccs2)CC1	1	68*	6	-1	2	-1
CSc1cccc(NC(=O)C2CCCN(S(=O)(=O)c3cccs3)C2)c1 (stereo unspecified)	-3	7	3	-2	7	3
CN(C)CC(=O)Nc1ccc2c(c1)[C@H]1C[C@@H](CC(=O)NCCc3ccccc3)O[C@H](CO)[C@H]1O2	.	60*[16.7 µM]	-5	-1	.	1
COc1ccc(S(=O)(=O)Nc2ccc3c(c2)CC(=O)N([C@@H](C)CO)C[C@@H](C)[C@@H](CN(C)Cc2ccc(C(F)(F)F)cc2)O3)cc1	.	31[16.7 µM]	-4	2	.	1
C[C@H]1CCCCO[C@H](CN(C)C(=O)Nc2ccc(C(F)(F)F)cc2)[C@@H](C)CN([C@@H](C)CO)C(=O)c2cc(NS(=O)(=O)c3ccccc3)ccc2O1	.	78*[16.7 µM]	-22	-8	.	-6
C[C@H]1CN([C@@H](C)CO)C(=O)Cc2cc(NS(=O)(=O)c3cccs3)ccc2O[C@H]1CN(C)Cc1ccc(C(F)(F)F)cc1	.	-6[16.7 µM]	-1	0	.	0
N#CCn1c2ccccc2c2nc3ccccc3nc21	10	-35	.	.	9	-2
CCCOc1ncnc2c1[nH]c1ccc(OC)cc12	52*	-98	.	.	.	5
O=C(c1cnccn1)N1CC[C@@H]2[C@@H](CO)Nc3ccc(-c4ccccc4)cc3[C@@H]21	.	.	-1	1	.	-2
N/C(=N\OC(=O)C1CCCCC1)c1cccc(Br)c1	.	.	45*	-2	108*	.
C[C@H]1CCCCO[C@H](CN(C)Cc2ccc(C(F)(F)F)cc2)[C@@H](C)CN([C@@H](C)CO)C(=O)c2cc(NS(=O)(=O)c3ccc(Cl)cc3)ccc2O1	.	16[16.7 µM]	-8	3	.	0
Cc1ccc(-c2ccc3c(c2)O[C@H](CN(C)Cc2ccc(F)cc2)[C@H](C)CN([C@H](C)CO)S3(=O)=O)cc1	.	.	-6	90*	.	6
Cc1ccc(C(=O)NCCn2cc(SCC(=O)Nc3cc(C)on3)c3ccccc32)cc1	-11	-5	58*	-2	.	9
COc1ccc(C(=O)Nc2ccc3c(c2)OCCO3)c(OC)c1	55*	-132	0	-26	.	-2
Cc1cc(C)c2cc(C(=O)Nc3ccc4c(c3)OCO4)[nH]c2c1	8	10	.	.	.	0
O=C(OCc1cc(=O)n2ccsc2n1)c1ccccc1O	-1	-24	74*	-1	?	5
CC12CCC(=O)CC1CCC1C2CCC2(C)C1CCC2(O)C(=O)CO (stereo unspecified)	0	12	1	-1	4	-2
CC1CCCN(S(=O)(=O)c2ccc3[nH]c(=O)cc(C(=O)NCCCN4CCCCCC4)c3c2)C1 (stereo unspecified)	-1	-4	0	-2	.	1
Cc1ccc(-c2nnc(-c3ccc4ccccc4c3)o2)cc1	13	-12	54*	.	48	1
Nc1nonc1C(=O)NCCNCc1cc(Br)ccc1OCc1ccccc1F	.	78*	-12	-1	.	.
O=C(Cc1ccccc1)N1CC[C@@H]2[C@H](CO)Nc3ccc(Br)cc3[C@@H]21	.	.	3	-9	.	0
SMILES	Wnt bcat act	Env fusion inh	esBAF inh	Cneo AK release	MITF TRPM1 HTS	ERAP1 HTS inh
CCCC(=O)Nc1ccc2c(c1)C(=O)N(C)[C@H]1CC[C@H](CC(=O)Nc3ccccc3)O[C@@H]1CO2	.	4[16.7 µM]	-6	-3	.	1
C(=C\c1ccccc1)/C=N/N1CCN(c2ccccn2)CC1	.	.	.	.	85*	.
O=C(C[C@@H]1C=C[C@@H](NC(=O)c2ccccc2)[C@@H](CO)O1)NCc1ccc(Oc2ccccc2)cc1	.	?	14	7	.	2
C[C@@H]1CCCCO[C@H](CN(C)C(=O)Nc2ccc(F)cc2)[C@@H](C)CN([C@@H](C)CO)C(=O)c2cc(NC(=O)Nc3ccccc3)ccc2O1	.	-83[16.7 µM]	-5	2	.	-2
COc1ccc2c3c([nH]c2c1)[C@H](CO)N(C(=O)c1ccccn1)CC31CCN(C(=O)C2CCCC2)CC1	.	.	.	.	.	0
CC(C)NC(=O)N(C)C[C@@H]1Oc2ncc(C#CC3CCCC3)cc2C(=O)N([C@H](C)CO)C[C@@H]1C	.	-2[16.7 µM]	-1	2	.	2
